Series [1] can be described thus: Cytotoxicity against human H4 cells after 72 hrs. In kind it is cell-based. The method in brief:
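H4 human fetal small intestine cells grown in DMEM with 5% fetal calf serum and L-glutamine (2 mmol/L). Cells were exposed to 3-fold serial dilutions starting at 0.5 mg/mL (DMSO stock, final DMSO <0.1%) at 37 °C for 72 h. Treated (n = 2) vs control (n = 24) wells; CC50 from concentration–effect curve.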

Series [2] deals with Rotavirus. Briefly: Antiviral activity against rotavirus RF infected human Caco-2 cells following viral attachment after 72 hrs. In kind it is functional, organism-based. To be noted: Caco-2, 72 h. In outline: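 Washed Caco-2 monolayers exposed to rotavirus RF (1.5 TCID50/mL) for 1 h at 37 °C, 5% CO2 to allow attachment. Unbound virus washed off with plain DMEM, then 3-fold compound dilutions (initial 0.5 mg/mL) added at once. Infected wells (n=6) compared with virus-only controls (n=6). IC50 read from the curve.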

Series [3] relates to H4. Briefly: Selectivity index, Ratio of CC50 for human H4 cells to CC50 for human skin melanoma cells. In kind it is functional. In outline:
(§1)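 Tumor selectivity index: CC50 on normal fetal intestinal H4 cells divided by CC50 on the named tumor line, both from the 72 h crystal violet cytotoxicity assay.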

Series [4] concerns MCF7. Briefly: Selectivity index, Ratio of CC50 for human H4 cells to CC50 for human MCF7 cells. It counts as functional. In outline: as §1
A short description of series [5]: Selectivity index, Ratio of CC50 for human Caco-2 cells to IC50 for rotavirus RF infected human Caco2 cells after viral attachment. In kind it is functional. The method in brief:
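Ratio of Caco-2 CC50 (72 h crystal violet assay) to rotavirus IC50 from the post-attachment infectivity assay.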

Series [6] deals with MCF7. Briefly: Cytotoxicity against human MCF7 cells after 72 hrs. It counts as functional. To be noted: MCF7, 72 h. The method in brief:
(§2)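 Cells grown in DMEM with 5% FCS and L-glutamine, then seeded in 96-well plates. Treated with 3-fold serial dilutions (initial 0.5 mg/mL; DMSO stocks, final DMSO <0.1%) for 72 h at 37 °C. Treated wells (n=2) compared with controls (n=24). CC50 read from the concentration–effect curve.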

In series [7] the test system is H4. Briefly: Selectivity index, Ratio of CC50 for human H4 cells to CC50 for human Caco-2 cells. It counts as functional. In outline:
as §1

Series [8] relates to Rotavirus. Briefly: Antiviral activity against rotavirus RF in human Caco-2 cells after neutralization of virus in solution pre-incubated with compound for 12 hrs before infection. In kind it is functional, organism-based. In outline:
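Rotavirus RF (grown on Caco-2 with trypsin, 1.5 TCID50/mL, 100 µL per well) pre-incubated 12 h with 3-fold compound dilutions (initial 0.5 mg/mL) in trypsin-containing DMEM, then added to Caco-2 monolayers at 37 °C, 5% CO2. Infected treated wells (n=6) compared with virus-only wells (n=6). IC50 read from the concentration–effect curve.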

The test system of series [9] is Caco-2. Briefly: Growth inhibition of human Caco-2 cells after 10 days. To be noted: Caco-2, 240 h. In kind it is functional, cell-based. In outline:
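Caco-2 cells seeded at 10 cells/well in DMEM/10% FBS with 3-fold compound dilutions (initial 0.5 mg/mL), six wells per series. Incubated 10 days at 37 °C in a humidified incubator, then colonies counted. Colony number in treated wells (n=2) compared with controls (n=24). IC50 read from the concentration–effect curve.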

The subject of series [10] is Caco-2. Briefly: Cytotoxicity against human Caco-2 cells after 72 hrs. It counts as functional. To be noted: Caco-2, 72 h. In outline:
as §2

Series [11] can be described thus: Selectivity index, Ratio of CC50 for human Caco-2 cells to IC50 for rotavirus RF in human Caco2 cells after neutralization of virus in solution before infection. It counts as functional. In outline:
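Ratio of Caco-2 CC50 (72 h crystal violet assay) to rotavirus IC50 from the 12 h pre-attachment neutralization assay.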

The nature of series [12]: Cytotoxicity against human skin melanoma cells after 72 hrs. It counts as functional. Conditions: Melanoma cell. In outline:
as §2

Values joined by “and” are separate entries in the source; they are usually repeats but may differ in a detail not shown here. Identical values can stand only once.

Broadly, the CC50 is the concentration that lowers cell viability or growth by half. Read a high CC50 as better tolerance by the cells. For orientation: IC50 means the concentration at which inhibition is half-maximal. In turn, `CC(=O)O[C@@H]1[C@@H](F)[C@@H](CSC(C)=O)O[C@H]1n1cc(C)c(=O)[nH]c1=O` displayed a half-maximal cytotoxic concentration (CC50) at 72 h in series [1] of 139 µM. The 50% inhibitory concentration (IC50) is 16.6 µM and 6 µg/mL in series [2]; 2 µg/mL and 5.55 µM in [8]; 1.9 µM in series [9]. Also, the values for the Selectivity index in [3], in series [4] and in series [7] were 0.5, 0.5 and 2.5, respectively. Besides, the “Ratio CC50/IC50” value in series [5] came to 3.33; in [11] it was 10. Further, the values for the cytotoxic concentration (CC50) in [6], in [10] and in series [12] were 278 µM, 55.5 µM and 278 µM, respectively.

Turning to `CC(=O)O[C@@H]1[C@@H](F)[C@@H](CSC(C)=O)O[C@H]1n1cc(F)c(=O)[nH]c1=O`, in series [1], the CC50 at 72 h stood at 1370 µM. Also, the IC50 is 16.5 µM and 6 µg/mL in series [2]; 6 µg/mL and 16.5 µM in series [8]; 16.5 µM in [9]. Further, the Selectivity index is 83.2 in series [3], 1 in [4] and 25 in series [7]. Besides, the “Ratio CC50/IC50” value in series [5] and in series [11] was 3.33 throughout. Also, the CC50 was 1370 µM in series [6], 54.9 µM in [10] and 16.5 µM in [12].

Turning to `CC(=O)O[C@@H]1[C@@H](F)[C@@H](CSC(C)=O)O[C@H]1n1ccc(=O)[nH]c1=O`, the midpoint of cytotoxicity in series [1], the CC50 at 72 h, lay at 1440 µM. The IC50 in series [2] was 17.3 µM and 6 µg/mL; in series [8] it was 6 µg/mL and 17.3 µM; in series [9], 5.8 µM. For the same molecule, the values for the Selectivity index in series [3], in series [4] and in series [7] were 83.5, 5 and 25, respectively. Further, the “Ratio CC50/IC50” value in series [5] and in series [11] was 3.33 in each case. Besides, the CC50 in series [6] came out at 289 µM; in [10], 57.8 µM; in [12] it was 17.3 µM.

Consider `O=c1[nH]cc(F)c(=O)[nH]1` [FLUOROURACIL], for which, in series [1], the CC50 at 72 h is 3840 µM. In addition, the Selectivity index in [3] is reported as 83.4; in [4] it was 5; in series [7], 10. For the same molecule, the 50% cytotoxic concentration (CC50) stood at 769 µM in [6], 384 µM in series [10] and 46.1 µM in series [12]. The same molecule registered an IC50 in series [9] of 1.5 µM.

On to `Cc1cn([C@H]2C[C@H](N=[N+]=[N-])[C@@H](CO)O2)c(=O)[nH]c1=O` [ZIDOVUDINE], for which the IC50 in [2] is 22.4 µM and 6 µg/mL; in series [8], 20 µg/mL and 74.8 µM. The “Ratio CC50/IC50” value in series [5] was 2.5; in series [11] it was 0.75.

For the origin of these results see ChEMBL document CHEMBL1143027, “An efficient synthesis of 3-fluoro-5-thio-xylofuranosyl nucleosides of thymine, uracil, and 5-fluorouracil as potential antitumor or/and antiviral agents” (Bioorg Med Chem, 2007).
